Assay outcomes as filed in PubChem BioAssay.
VLA-4 inh = inhibition in human VLA-4 binding assay, primary screen, VLA-4 allosteric modulator project, MLPCN library, flow cytometry, VLA-4 expressing cells | ligand binding flow cytometry | inhibition, % (about 7 µM as worked out from the volumes in the protocol) | 0.2% of 330,000 active; in the data active = inhibition above about 50%
DAGLB inhibitor = DAGLB lipase inhibitors, primary screen, biochemical, fluorescence, HTS; HEK293T DAGLB membrane lysate, EnzChek fluorogenic substrate; inhibition, % at 5.17 µM; 0.059% of 340,000 active; AID 504411, 2011; in the data active = inhibition above about 34%
MT1-MMP act inh = blockers of MT1-MMP proenzyme processing, primary screen, HT1080 RFP-PRO-GFP cells, GFP/RFP fluorescence. GFP/RFP ratio fluorescence, overnight; percent of plate control window, DMSO zero. GFP/RFP ratio change, % at 20 µM. 0.061% of 360,000 active;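 active = GFP/RFP ratio change of at least 30% with cell ATP level not reduced by more than half and red fluorescence within 50% of control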
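Material – HT1080 RFP-PRO-GFP cells · Control set – DMSO wells and RFP-L50D-GFP cells · Incubation – overnight cell settling, then overnight compound exposure, 37 °C, 5% CO2 · Compound dosing – single-point 20 µM compound, 1% DMSO · Read-out – GFP/RFP fluorescence ratio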
FGF22 binding = binders of human FGF22 protein, primary screen, FGF22 synaptogenesis inhibitor project, biophysical, thermal shift, single point; 1.5% of 340,000 active; activity (Tm shift, normalised), % at 9.99 µM; recombinant FGF22 thermal shift, SYPRO orange fluorescence; percent of sucrose octasulfate shift, DMSO zero; AID 651658, 2012;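 active = mean Tm shift, scaled 0 neutral to 100 positive control, at about 1.3% or above, every replicate too, limit read from the data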
Exocytosis inh = LAMP-1 surface exposure blockers, TALL-104 cells – cell-based, flow cytometry, MLPCN library, primary screen; TALL-104 LAMP-1 surface exposure; cells stimulated with thapsigargin and PMA; inhibition, % at 10 µM; 0.66% of 360,000 active;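 active = inhibition above about 55%, limit read from the data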
ABCB6 inh MLPCN = ABCB6 transporter inhibitors, primary screen, K562-ABCB6 cells, flow cytometry, MLPCN library; K562-ABCB6 porphyrin accumulation, 1 h; stronger effect = lower value; fluorescence ratio to DMSO, % at 10 µM; 0.19% of 360,000 active;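 active = fluorescence ratio to DMSO below 75%, the collection mean minus 3 SD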;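 also: signal is porphyrin accumulated inside mitochondria; lower ratio means ABCB6 inhibition with less porphyrin fluorescence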
Of the large screens only hits and unclear results are named; the others gave an inactive call. An excerpt weighted towards active compounds, which were near 2% of everything screened.

CCCCN1C(=O)C(CC(=O)NCCCN(C)C)CC(C(=O)N(CC)CC)=C1C (centres undefined)	FGF22 binding 43.4 (no result: VLA-4 inh)
Cc1noc(C)c1NC(=O)N(C)C[C@H]1OCCCC[C@H](C)Oc2ccc(NC(=O)NC3CCCCC3)cc2C(=O)N([C@H](C)CO)C[C@@H]1C	none (no result: VLA-4 inh, DAGLB inhibitor, MT1-MMP act inh, Exocytosis inh, ABCB6 inh MLPCN)
C[C@@H]1CN([C@@H](C)CO)C(=O)Cc2cc(NC(=O)Nc3ccc4c(c3)OCO4)ccc2O[C@H]1CN(C)C(=O)Nc1ccc(C(F)(F)F)cc1	none (no result: VLA-4 inh, DAGLB inhibitor, MT1-MMP act inh, Exocytosis inh, ABCB6 inh MLPCN)
C[C@H](NC(=O)c1nc[nH]c1C(=O)NC[C@@H](C)O)c1ccccc1	FGF22 binding 43 (no result: VLA-4 inh)
O=C(Nc1ccccc1-c1ccccc1)c1ccc(Cl)c([N+](=O)[O-])c1	none (no result: FGF22 binding)
N/C(=N\N=C/c1ccc(Br)cc1)N/N=C\c1ccc(Br)cc1	Exocytosis inh 63
CCc1nnc(NC(=O)CCC(=O)Nc2ccc(Cl)cc2)s1	FGF22 binding 43
COc1ccc(C(=O)O/N=C2\C(=O)N(C)c3ccccc32)cc1	Exocytosis inh 66
CN(C)CC(=O)Nc1ccc2c(c1)[C@@H]1C[C@@H](CC(=O)NCc3ccccc3F)O[C@H](CO)[C@@H]1O2	none (no result: VLA-4 inh, DAGLB inhibitor, MT1-MMP act inh, Exocytosis inh, ABCB6 inh MLPCN)
CC(=O)N/N=C(\C)c1ccc2c(c1)OCCO2	FGF22 binding 43
Cc1cc2oc(=O)cc(CN(C)Cc3cccc(F)c3)c2cc1C	none
CC(NC(=O)COC(=O)/C=C/c1ccc(Cl)cc1)c1ccccc1 (centres undefined)	FGF22 binding 44
COc1cccc(CN2C[C@@H](C)[C@H](OC)CN(C)C(=O)c3cc(NS(=O)(=O)c4cn(C)cn4)ccc3OC[C@H]2C)c1	none (no result: VLA-4 inh, DAGLB inhibitor, MT1-MMP act inh, Exocytosis inh, ABCB6 inh MLPCN)
Cc1c(C(=O)N2CCCCC2)oc2ccccc12	FGF22 binding 43
CO[C@H]1CN(C)C(=O)c2ccc(NC(=O)C3CCC3)cc2OC[C@H](C)N(C(=O)NC(C)C)C[C@H]1C	none (no result: VLA-4 inh, DAGLB inhibitor, MT1-MMP act inh, Exocytosis inh, ABCB6 inh MLPCN)
O=C(Nc1cccc(Cl)c1)N1C[C@@H]2[C@H](c3ccccc31)[C@H](CO)N2Cc1ccccc1Cl	none (no result: VLA-4 inh, DAGLB inhibitor, MT1-MMP act inh, Exocytosis inh, ABCB6 inh MLPCN)
O=[N+]([O-])c1ccc(C=NNc2ccccc2)cc1	none (no result: VLA-4 inh)
CSc1ccc(-c2nc(O)c3cnccn23)cc1	none
O=C(O)C1C2C=CC(O2)C1C(=O)Nc1ccc(S(=O)(=O)Nc2ccccc2)cc1 (centres undefined)	Exocytosis inh 101.6 (no result: FGF22 binding)
Cc1ccccc1OCc1nnc(SCc2nc3ccccc3c(=O)[nH]2)n1C	none
